Compounds with a hit are over-represented: about 5.1% of the library has one in this group of screens.
STAT1 inh = reduces IFN-gamma driven STAT1 reporter signal | NIH 3T3 STAT1-luciferase reporter, luminescence | inhibition, % at 5.5 µM | hit rate 0.35% among 200,000 | AID 920;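 active = inhibition above a set limit, the mean inhibition across all tested compounds plus 3 SD, cut at about 34% in these data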
STAT3 activator = increases IL-6 driven STAT3 reporter signal. U3A cells, IL-6 STAT3-luciferase reporter, luminescence; 100% = signal with IL-6 EC80 alone. activation (% of control), % at 5.6 µM. hit rate 0.91% among 190,000. AID 871;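 active = activation above the screen-wide mean of compound activation plus 3 SD, cut at about 130% in these data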
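Detection: reporter luminescence signal / Assay system: STAT1-lacking human U3A cells, STAT3 luciferase reporter / Incubation: compound pre-incubation 1 h before IL-6, then 6 h stimulation at 37 °C / Control set: IL-6-only high control / Read-out: % activation relative to IL-6 control / Probe or stimulus: Interleukin-6, 33 ng/mL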
NF-kB neuron act = raises NF-kB expression in human neuronal cells. hit rate 1.6% among 190,000. AID 1239. fold change at 12.5 µM. NF-kB reporter expression; stronger effect = higher value; in the data active = fold change above about 3.3
STAT1 act = increases IFN-gamma driven STAT1 reporter signal; NIH 3T3 STAT1-luciferase reporter, luminescence; 100% = IFN-gamma alone, no compound; activation (% of control), % at 5.5 µM; hit rate 2.6% among 200,000; AID 932;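 active = activation above the screen-wide mean activation plus 3 SD, cut at about 130% in these data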
APP 5'UTR act = activates APP 5'UTR luciferase reporter; SH-SY5Y APP 5'UTR luciferase reporter, luminescence; zero percent = DMSO vehicle wells; activation, % at 2 µM; hit rate 1% among 190,000;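 active = activation above a set limit, based on mean plus 3 SD of controls, cut at about 140% in these data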
STAT3 inh = reduces IL-6 driven STAT3 reporter signal; inhibition, % at 5.5 µM; U3A cells, IL-6 STAT3-luciferase reporter, luminescence; host cell line lacks STAT1; hit rate 0.89% among 190,000;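 active = inhibition above the mean inhibition across all screened compounds plus 3 SD, cut at about 44% in these data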
A number is an active result; n = inactive; x = no result shown.

SMILES	STAT1 inh	STAT3 activator	NF-kB neuron act	STAT1 act	APP 5'UTR act	STAT3 inh
COc1cccc2sc(Nc3nc4ccc(NC(C)=O)cc4s3)nc12	n	n	n	131.6	n	n
CCC(CO)Nc1ncnc2c1cnn2-c1ccc(OC)cc1 (stereo unspecified)	n	n	n	147	148	n
CCC1CCc2c(sc(NC(=O)c3ccco3)c2C(N)=O)C1 (stereo unspecified)	n	n	n	130.6	n	n
CC1(C)CC(=O)c2c(O)cc(OCc3ccc(Br)cc3)cc2O1	n	n	n	146	139	n
O=C(Nc1nc2ccc(F)cc2s1)C1CCCO1 (stereo unspecified)	n	n	3.9	146	n	n
Cc1ccc(/C=N/NC(=O)c2nn(C)cc2Cl)cc1	n	n	n	129	n	n
CCCNc1ncnc2c1cnn2-c1ccc(OC)cc1	n	n	5.9	156	193	n
CC(=NC1CCCCC1)C1=C(O)c2ccccc2C1=O	n	n	x	148	n	n
CCCCCCOc1ccc(OC(=O)c2ccncc2)cc1	n	n	9.91	n	n	n
COc1cccc2sc(Nc3nnc(-c4cccs4)o3)nc12	n	172	n	139	n	n
Cc1ccc2nc(NC(=O)c3ccccn3)sc2c1	89.0	n	n	n	n	98.2
CCOc1ccc(-n2c(N)c(-c3nc4ccccc4n3C)c3nc4ccccc4nc32)cc1	n	n	n	n	n	n
O=C(OCC(=O)c1ccc[nH]1)c1ccccc1	n	n	n	138	n	n
O=C(NNC(=O)c1ccc(NC(=O)c2ccccc2)cc1)c1ccccc1	n	n	n	n	n	n
C=CCSc1nc2ccccc2n1C(=O)/C=C/c1ccc(OC)c(OC)c1	n	n	n	n	n	n
O=C(CSc1cccc[n+]1[O-])c1ccc(Cl)s1	n	n	n	n	n	n
COC(=O)c1ccc(NC(=O)c2ccccc2-c2ccccc2C(=O)O)cc1	n	n	n	n	n	n
c1ccc(COc2ccc(OCCOCCn3cncn3)cc2)cc1	n	n	3.6	n	154	n
C/C(N)=C(/C#N)C(=O)CSc1nnc(Nc2ccccc2)s1	n	n	n	148	n	n
C/C(=N/NC(=O)c1ccccc1)C(=O)O	n	n	n	132	n	n
CC(C)(C)OC(=O)NC1CONC1=O (stereo unspecified)	n	n	n	n	n	n
N#C/C(=C\c1ccc(N2CCOCC2)c([N+](=O)[O-])c1)c1nc2ccccc2[nH]1	n	n	n	n	n	n
COCCn1c(C)cc(C(=O)COC(=O)c2ccc3ncsc3c2)c1C	n	n	n	132	n	n
CC(Oc1ccc(Cl)cc1Cl)c1nc(-c2ccc(NC(=O)c3ccccn3)cc2)no1 (stereo unspecified)	n	n	n	128.7	146.9	n
Cc1ccc(C(=O)NC(=S)Nc2ccc(NC(=O)c3cccs3)cc2)cc1[N+](=O)[O-]	n	n	n	n	n	n
SMILES	STAT1 inh	STAT3 activator	NF-kB neuron act	STAT1 act	APP 5'UTR act	STAT3 inh
C[n+]1ccc(C(=O)N/N=C/c2ccco2)cc1	n	n	n	n	x	n
Cc1c(C(=O)NC2=NCCS2)oc2ccccc12	n	n	7.6	137	n	n
COc1c(Cl)cc(Cl)cc1CNCCO	n	n	n	n	n	n
Cc1ccccc1NC(=O)C(=O)NC(C)CCc1ccccc1 (stereo unspecified)	n	n	n	n	n	n
COc1ccc(N=CC2=C(O)c3ccccc3C2=O)c(OC)c1	73.6	n	n	n	176.5	98.8
CCn1c(SCc2nc(-c3ccc(OC)c(OC)c3)no2)nnc1-c1cccs1	n	n	n	n	n	n
Cc1ccc(S(=O)(=O)NNC(=O)CCCCC(=O)NNS(=O)(=O)c2ccc(C)cc2)cc1	n	n	n	n	n	n
Cc1ccc(C(=O)Nc2cc([N+](=O)[O-])ccc2F)s1	n	n	n	n	n	n
COc1ccc(-c2nc3c(Br)c(N)c(Br)cc3o2)cc1	n	177.8	n	135.3	n	n
O=C(Nc1ccccc1)N1CCCC2CCCCC21 (stereo unspecified)	n	n	n	131	n	n

Source: PubChem BioAssay (several laboratories)
